Measurements as given in PMC7305985 (Molecular cell, 2020).
Changes are numbered by the printed parent chain. Names and notes keep the numbering of the source.

B1: E662/3A: KAP1 PHD point mutant E662/E663 to A; GST-PHD-BD or FLAG-tagged KAP1 (protein)
chain: PGGGPGTLDDSATICRVCQKPGDLVMCNQCEFCFHLDCHLPALQDVPGAAWSCSLCHVLPDLKEEDGSLSLDGADSTGVVAKLSPANQRKCERVLLALFCHEPCRPLHQLATDSTFSLDQPGGTLDLTLIRARLQEKLSPPYSSPQEFAQDVGRMFKQFNKLTEDKADVQSIIGLQRFFETRMNEAFGDTKFSAVLVEPPPMSLPGAGLSSQELSGGPGDGP
modifications: left off: GST, N-terminal, kept
B2: L637A: control mutation L637 in flexible loop between the PHD and BD (protein)
chain: B1 chain with L24A, A49E, A50E
modifications: left off: GST, N-terminal, kept

Experiments:
[1] = system: KAP1 target genes in shKAP1 HCT116 cells; assay: Reconstitution assay, RT-qPCR of KAP1 target genes; type: cell-based; conditions: shKAP1 HCT116, 48 hr; relative to shNT+GFP, normalized to RPL19, n=3; Figure 5H
mono-nucleosomes = assay: Nucleosome binding assay; set-up: species or system Human; conditions: relative to WT KAP1; overnight 4°C, pH 7.5; Figure 5E
Outline: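 GST-tagged protein, expressed in bacteria (0.1 mM IPTG, 3 hr, 37°C), was used at 2 µg with 2 µg recombinant biotinylated mono-nucleosomes. Pulldown was on StrepTactin agarose for 1 hr, with 4 washes and boiling elution. 5% input and 20% eluate were blotted with anti-GST 1:5000.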

[2] = system: KAP1 target gene promoters; assay: FLAG ChIP-qPCR of reconstituted KAP1 proteins; type: cell-based; conditions: shKAP1 HCT116, FLAG ChIP-qPCR, % Input, n=3; Figures 5I, 6F
Outline: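 Epitope-tagged KAP1 was re-expressed in shKAP1 HCT116 cells by 1 µg plasmid transfection over 48 hr. Anti-FLAG ChIP used 0.5% formaldehyde crosslinking (10 min) and 150 mM glycine quench. Beads were washed 4 times with each of RIPA, low-salt, high-salt, LiCl and TE buffers. Elution was 30 min at 65°C, de-crosslinking 4 hr at 65°C with proteinase K, and read-out was qPCR.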

Molecule | restoration of KAP1 target gene expression (WT and point mutants) [1] | reduction of KAP1's ability to interact with mono-nucleosomes (mono-nucleosomes) | localization to KAP1 target gene promoters [2]
B1 | but not E662/3A, restored KAP1 target gene expression | ~ 80% | but not E662/3A, localized to all tested gene promoters
B2 | restored KAP1 target gene expression | – | localized to all tested gene promoters
